RORa activator: RORA (human) activation; 1.5% of 65,000 active; AID 560; activation, % at 10 µM; P35398; CHO-K1 Gal4-RORA LBD luciferase reporter, luminescence; percent increase over mock-subtracted basal signal;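 active = activation above the mean of all tested compounds plus 3 SD, cut at about 49% in these data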;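 note: 0% = DMSO-treated RORA cells and 100% = added signal equal to DMSO minus mock-transfected cells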
SF-1 act: SF-1 (human) activation | Q13285 | CHO-K1 Gal4-SF-1 LBD luciferase reporter; % increase over DMSO SF-1-specific signal | activation, % at 10 µM | 1.9% of 65,000 active | AID 522;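 active = activation above the mean activation of all tested compounds plus 3 SD, cut at about 50% in these data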
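Material: CHO-K1 cells with Gal4–hSF-1 LBD chimera plus Gal4-driven luciferase / Input: 4,000 CHO-K1 cells per well / Incubation: compound exposure 20 h at 37 °C / Signal: luminescence read 15 min after SteadyLite luciferase reagent, after room-temperature equilibration / Read-out: percent activation versus DMSO / Benchmarks: DMSO negative control and −SF1 background wells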
BAP1 inh: blocks human BAP1 ubiquitin-AMC hydrolysis. Q92560. recombinant BAP1, Ub-AMC hydrolysis fluorescence kinetic; stronger effect = lower value. calls only at 20 µM. 0.48% of 72,000 active. AID 436;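 active = activity remaining at or below 50% of control, provided the compound also passes the data quality filters; inactive = the rest, including low values that fail the filters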;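 note: 100% = DMSO wells rate and 0% = substrate alone blank rate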
ERb SRC1 inh: ER-beta (human) coactivator binding inhibition. Q92731. TR-FRET ER-beta LBD / SRC1-Cy5 peptide binding; receptor agonist-loaded with 1 µM estradiol. inhibition, % at 25.6 µM. 1.3% of 86,000 active;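 active = compounds whose percent inhibition of the receptor-coactivator binding signal exceeds about 50% in the single-dose screen, limit read from the data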;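 note: 0% = receptor plus peptide wells without compound and 100% = peptide-only wells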
Target sequence (Q92731 whole entry, looked up, the tested form may be a part): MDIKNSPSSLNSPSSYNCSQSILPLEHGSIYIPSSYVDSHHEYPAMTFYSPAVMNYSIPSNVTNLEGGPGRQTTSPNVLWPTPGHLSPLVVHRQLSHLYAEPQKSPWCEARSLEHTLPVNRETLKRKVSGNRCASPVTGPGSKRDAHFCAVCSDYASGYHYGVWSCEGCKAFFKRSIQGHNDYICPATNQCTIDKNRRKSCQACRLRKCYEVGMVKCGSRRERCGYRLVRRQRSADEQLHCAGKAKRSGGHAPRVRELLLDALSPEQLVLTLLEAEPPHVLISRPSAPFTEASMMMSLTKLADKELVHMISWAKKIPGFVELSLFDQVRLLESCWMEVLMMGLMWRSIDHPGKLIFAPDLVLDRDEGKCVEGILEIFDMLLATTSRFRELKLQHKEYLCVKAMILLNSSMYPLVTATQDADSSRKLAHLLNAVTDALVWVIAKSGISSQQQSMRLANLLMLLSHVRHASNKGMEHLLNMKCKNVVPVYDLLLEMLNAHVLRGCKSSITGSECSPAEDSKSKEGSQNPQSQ
ERa coact inh: blocks coactivator binding to human estrogen receptor alpha; P03372; TR-FRET ER-alpha LBD / SRC-1 peptide, estradiol-bound; inhibition, % at 25.6 µM; 1.7% of 86,000 active; in the data active = inhibition above about 50%;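 note: 0% = receptor plus peptide control and 100% = peptide only without receptor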
ERa coact pot: ER-alpha (human) coactivator binding potentiation; AID 639; TR-FRET ERalpha-LBD/SRC-Cy5 coactivator binding, 2 h; 100 = basal binding, no effect; 1.3% of 86,000 active; coactivator binding (% of control), % at 25.6 µM; P03372; in the data active = activity above about 200%;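 note: binding measured in presence of low estradiol as agonist stimulus; 0% = peptide alone without receptor and 100% = receptor with peptide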
Active calls of the source: *; i = inactive; . = not tested or not shown; [ ] = dose if it differs, or a comment. Only some compounds are listed: those with a hit (about 5.1% of all), similar ones and a draw of the others.

SMILES | RORa activator | SF-1 act | BAP1 inh | ERb SRC1 inh | ERa coact inh | ERa coact pot
O=C(CSc1ncnc2c1oc1ccccc12)Nc1cccc(Cl)c1 | -8 | 8 | i | 26 | 6 | 373*[fluorescence artefact?]
CCCN(CCC)S(=O)(=O)c1ccc(NC(=O)Cc2cccs2)cc1 | . | . | . | 48 | 63* | 79
Cc1cc(C)cc(NC2=C(Cl)C(=O)N(c3ccc(Cl)cc3)C2=O)c1 | . | . | i | . | . | .
O=C(NCCCN1CCCCCC1)C1CC(=O)N(CCc2ccccc2)C1 (configuration not stated) | 3 | 10 | i | 22 | 3 | 966*[fluorescence artefact?]
c1ccc2c(c1)nc(NCCN1CCOCC1)c1nncn12 | -14 | -3 | i | -9 | -2 | 114
C=CCN1C(=O)C(C(c2ccc(Cl)cc2)C2C(=O)NC(=S)N(CC=C)C2=O)C(=O)NC1=S (configuration not stated) | . | . | i | . | . | .
CCOC(=O)c1ccc(NC(=O)N(CC)CC)cc1 | 43 | 63* | . | -10 | -7 | 160
COC(=O)c1ccccc1NC(=O)c1noc2c1CCC2 | 9 | -12 | i | 87* | 89*[fluorescence artefact?] | 21
O=C(O)c1nsnc1NCCO | . | . | i | . | . | .
O=C(Nc1nc(-c2cccc3ccccc23)cs1)c1ccccc1Cl | . | . | i | . | . | .
Sc1oc(-c2ccccc2)cc1C=Nc1ccc(Cl)cc1 | . | . | i | . | . | .
COc1nc(C)nc(NC(=O)NS(=O)(=O)c2ccc(C)cc2)n1 | . | . | . | 51*[fluorescence artefact?] | 5 | 80
Cc1ccc2oc(-c3ccc(NC(=O)c4ccccc4C)c(C)c3)nc2c1 | . | . | i | . | . | .
Cc1ccc(N2C(=O)c3ccc(-c4ccc5c(c4)C(=O)N(c4ccc(C)cc4C(=O)O)C5=O)cc3C2=O)c(C(=O)O)c1 | . | . | i | . | . | .
O=C(NCCCN1CCOCC1)c1cc(-c2cccs2)on1 | 42 | 32 | i | . | . | .
Cc1ccccc1C(=O)Nc1cccc(NC(=O)c2ccc(-c3ccc(Br)cc3)o2)c1 | . | . | . | 44 | 79*[fluorescence artefact?] | 67
Cc1ccc(-c2cn3c(n2)sc2cc(C)ccc23)cc1 | . | . | i | . | . | .
Cc1nc2c(F)c(F)c(C(F)(F)F)c(F)c2[nH]1 | -21 | -7 | i | 1 | 0 | 126
Cc1ccc(NC(=O)Cn2cnc3c(=O)n(C)c(=O)n(C)c32)c(C)c1 | -13 | -18 | . | -8 | -9 | 114
CCc1ccc(C2C(C(=O)OC)=C(C)NC3=C2C(=O)CCC3)cc1 (configuration not stated) | . | . | i | . | . | .
O=C(CSc1nc2c([nH]c3ccccc32)c(=O)n1-c1cccc(Cl)c1)N1CCOCC1 | 8 | 11 | i | 73*[fluorescence artefact?] | 91*[fluorescence artefact?] | 44
CC(=O)N1CCN=C1SCc1ccccc1 | 26 | 6 | i | 4 | 4 | 263*[fluorescence artefact?]
O=C1CC(c2ccc(F)cc2)Cc2nc(N3CCc4ccccc43)ncc21 (configuration not stated) | -7 | 8 | . | 24 | 23 | 203*[fluorescence artefact?]
CCOC(=O)c1c(C)oc2cc(Br)c(OCc3ccccc3Cl)cc12 | . | . | i | . | . | .
COc1cccc(N2CCN(C(=O)c3ccc4nc(N5CCCCC5)sc4c3)CC2)c1 | 78* | 89* | i | -7 | 0 | 109
SMILES | RORa activator | SF-1 act | BAP1 inh | ERb SRC1 inh | ERa coact inh | ERa coact pot
Cc1cc2c(=O)n(Cc3ccco3)c(SCC(=O)N3CCCc4ccccc43)nc2s1 | -17 | -15 | . | -1 | 7 | 106
O=c1c2c([nH]c3ccccc13)CCCC2 | . | . | . | -6 | 4 | 98
O=S(=O)(Nc1ccc2c(c1)OCCO2)c1cccc2nsnc12 | -15 | -7 | i | -4 | -4 | 91
O=C(NCc1ccco1)c1ccc(Cn2c(=O)c3ccccc3n(Cc3cccc(F)c3)c2=O)cc1 | . | . | . | 47 | 67*[fluorescence artefact?] | 24
O=c1cc(Nc2ccc3c(c2)OCCO3)[nH]c(=O)n1-c1ccc(Cl)cc1 | 50* | 40 | i | 17 | -3 | 95
COc1ccc(-c2nc(N)ncc2Oc2ccccc2Br)c(O)c1 | 14 | 11 | i | 36 | 24 | 241*[fluorescence artefact?]
CCn1c(-c2ccc(N(C)C)cc2)nc2ccccc21 | 88* | 19 | i | 5 | -3 | 107
CCN(CC)S(=O)(=O)c1ccc(C(=O)Nc2nnc(-c3ccc(C)cc3)s2)cc1 | . | . | i | . | . | .
COc1cc2nc(-c3ccc4c(c3)C(=O)N(c3ccccc3OC)C4=O)oc(=O)c2cc1OC | . | . | i | . | . | .
COC(=O)c1oc2nc(C)cc(C)c2c1N | 16 | -3 | i | -7 | 57*[fluorescence artefact?] | 129

Screens: PubChem BioAssay, several laboratories
